From ChEMBL document CHEMBL1151197, “Molecular-targeted antitumor agents: the Saururus cernuus dineolignans manassantin B and 4-O-demethylmanassantin B are potent inhibitors of hypoxia-activated HIF-1” (J Nat Prod, 2004)
Calls of active or inactive are those of the source. The calls are words filed in the database; no cut-off is given here.

Key:
Format in all cases: cell-based
[1] = test system: T47D; assay: Inhibition of hypoxia-induced VEGF production in human T47D cells after 16 hrs by ELISA
Summary of the method: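 T47D cells at 3 × 10^4 cells/well, 30 min compound pretreatment, then 16 h hypoxia (1% O2). Secreted VEGF measured in conditioned medium by sandwich ELISA (OD450, 540 nm correction) against a standard curve. Values normalized to viable cell number from Neutral Red uptake (OD540 minus 630 nm, cell-number standard curve). Quadruplicate; mean ± SEM; ANOVA with Fisher's PLSD.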

[2] = biological target: T1, Hypoxia inducible factors; HIF-1-alpha, HIF-2-alpha (Homo sapiens, UniProt Q16665+Q99814); assay: Inhibition of hypoxia-induced HIF1 activation in human T47D cells at 100 nM after 16 hrs by pTK-HRE3-luciferase reporter gene assay
Summary of the method: (§1)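 Reporter: T47D cells electroporated with pTK-HRE3-luc (140 V, 70 ms, 1 pulse), plated 4.5 × 10^4 cells/well, after 24 h pretreated with serial dilutions for 30 min at 37 °C, then hypoxia (1% O2/5% CO2/94% N2) for 16 h at 37 °C. Luciferase read from lysates; triplicate wells, means ± SD. pGL3-Control cells run as counter-screen.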

[3] = biological target: T1, Hypoxia inducible factors; HIF-1-alpha, HIF-2-alpha; assay: Inhibition of 1,10-phenathroline-induced HIF1 activation in human T47D cells after 16 hrs at >=30 nM by pTK-HRE3-luciferase reporter gene assay; design: scale not given: the % may be the effect or the level left
Summary of the method: (§2)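 T47D cells electroporated with pTK-HRE3-luc (140 V, 70 ms, 1 pulse), plated 4.5 × 10^4 cells/well, after 24 h given a dilution series for 30 min at 37 °C, then 10 µM 1,10-phenanthroline for 16 h at 37 °C. Luciferase read from cell lysates; quadruplicate wells. Specificity counter-screen used pGL3-Control-transfected cells.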

[4] = biological target: T1, Hypoxia inducible factors; HIF-1-alpha, HIF-2-alpha; assay: Inhibition of hypoxia-induced HIF1 activation in human T47D cells after 16 hrs by pTK-HRE3-luciferase reporter gene assay; summary of the method: as §1
[5] = biological target: T1, Hypoxia inducible factors; HIF-1-alpha, HIF-2-alpha; assay: Inhibition of 1,10-phenathroline-induced HIF1 activation in human T47D cells after 16 hrs at >=10 nM by pTK-HRE3-luciferase reporter gene assay; design: scale not given: the % may be the effect or the level left; summary of the method: as §2
[6] = biological target: Hypoxia-inducible factor 1-alpha (Homo sapiens) (UniProt Q16665); assay: Inhibition of 1,10-phenathroline-induced nuclear HIF1 alpha level in human T47D cells at 10 to 100 nM preincubated for 30 mins before addition of 1,10-phenathroline measured after 4 hrs by Western blotting
Summary of the method: (§3)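 Seeded at 1.7 × 10^5 cells/cm2 overnight, T47D cells got 10 or 100 nM for 30 min, then 4 h of hypoxia or 10 µM 1,10-phenanthroline at 37 °C. Nuclear extracts prepared by NP-40 lysis and 500 mM KCl extraction, separated on 7% SDS-PAGE. Blots probed with anti-HIF-1α (1:500), stripped, reprobed for HIF-1β (1:1500); ABC/ECL detection, Ponceau-S loading check.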

[7] = test system: T47D; assay: Inhibition of hypoxia-induced nuclear HIF1 beta level in human T47D cells at 10 to 100 nM preincubated for 30 mins before addition of hypoxia measured after 4 hrs by Western blotting; summary of the method: as §3
[8] = biological target: Hypoxia-inducible factor 1-alpha (Homo sapiens) (UniProt Q16665); assay: Inhibition of hypoxia-induced nuclear HIF1 alpha level in human T47D cells at 10 to 100 nM preincubated for 30 mins before addition of hypoxia measured after 4 hrs by Western blotting; summary of the method: as §3
[9] = biological target: T1, Hypoxia inducible factors; HIF-1-alpha, HIF-2-alpha; assay: Inhibition of hypoxia-induced HIF1 activation in human T47D cells at 10 nM after 16 hrs by pTK-HRE3-luciferase reporter gene assay; summary of the method: as §1
[10] = test system: T47D; assay: Inhibition of 1,10-phenathroline-induced nuclear HIF1 beta level in human T47D cells at 10 to 100 nM preincubated for 30 mins before addition of 1,10-phenathroline measured after 4 hrs by Western blotting; summary of the method: as §3

Sequence of Hypoxia-inducible factor 1-alpha (Homo sapiens) (Q16665 whole entry, looked up): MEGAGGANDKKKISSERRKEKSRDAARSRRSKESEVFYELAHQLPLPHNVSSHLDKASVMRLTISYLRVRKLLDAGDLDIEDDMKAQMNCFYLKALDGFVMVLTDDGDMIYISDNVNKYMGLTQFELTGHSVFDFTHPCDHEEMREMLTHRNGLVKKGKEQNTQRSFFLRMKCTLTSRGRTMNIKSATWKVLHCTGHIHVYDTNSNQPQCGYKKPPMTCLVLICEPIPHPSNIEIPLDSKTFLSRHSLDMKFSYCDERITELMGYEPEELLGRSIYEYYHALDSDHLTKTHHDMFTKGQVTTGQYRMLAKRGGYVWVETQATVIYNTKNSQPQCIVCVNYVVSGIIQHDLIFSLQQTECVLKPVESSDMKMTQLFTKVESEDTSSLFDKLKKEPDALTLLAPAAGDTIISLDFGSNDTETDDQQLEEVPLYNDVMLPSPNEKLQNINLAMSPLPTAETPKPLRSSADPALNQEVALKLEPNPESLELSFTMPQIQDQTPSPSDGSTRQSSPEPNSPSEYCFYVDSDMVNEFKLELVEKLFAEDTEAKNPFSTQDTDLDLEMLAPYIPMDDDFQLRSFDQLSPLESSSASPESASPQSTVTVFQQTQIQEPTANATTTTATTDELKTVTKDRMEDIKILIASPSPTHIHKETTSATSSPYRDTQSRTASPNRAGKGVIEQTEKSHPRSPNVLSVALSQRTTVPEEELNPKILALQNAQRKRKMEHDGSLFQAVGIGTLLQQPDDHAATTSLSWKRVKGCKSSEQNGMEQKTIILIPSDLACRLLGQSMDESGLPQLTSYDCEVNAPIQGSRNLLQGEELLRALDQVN

Activity [2] | Activity [3] | IC50 [4] | Activity [5] | Activity [6] | Activity [8] | Activity [9] | Compound | Activity [1] | Activity [7] | Activity [10]
Active | < 50% | 30 nM | < 50% |  |  |  | COc1cc([C@@H](O)[C@@H](C)Oc2ccc([C@H]3O[C@H](c4ccc(O[C@H](C)[C@H](O)c5ccc6c(c5)OCO6)c(OC)c4)[C@H](C)[C@H]3C)cc2OC)ccc1O (mixture of isomers) [4-O-DEMETHYLMANASSANTIN B] | Active |  | 
 | < 50% | 3 nM | < 50% | inactive | Active | Active | COc1ccc([C@@H](O)[C@@H](C)Oc2ccc([C@H]3O[C@H](c4ccc(O[C@H](C)[C@H](O)c5ccc6c(c5)OCO6)c(OC)c4)[C@H](C)[C@H]3C)cc2OC)cc1OC (relative stereo) [MANASSANTIN B] | Active | inactive | inactive
